Source: PubChem BioAssay (Broad Institute)
PGC1a acetyl inh – PGC1a acetylation modulation, inhibitor mode | 0.17% of 350,000 active | U2OS PGC1a acetylation, AlphaScreen anti-acetyl-lysine; with virally co-expressed GCN5 acetyltransferase | AID 651687 | inhibition, % at 15.6 µM;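 active means every replicate shows inhibition of at least 40%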
Statin myotox sup – protects C2C12 myotubes from simvastatin toxicity; 0.78% of 330,000 active; rescue of ATP level, % at 7.49 µM; ATP luminescence, 48 h; scaled: DMSO 0, geranylgeraniol control 100;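 active means mean ATP rescue above about 67%, or every replicate alone reaching that limit, limit read from the data, passing the limit was not always enough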;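 further: myotubes were challenged with 10 µM simvastatin during compound exposure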
Cneo AK release – Cryptococcus neoformans lysis via adenylate kinase release. C. neoformans lysis, adenylate kinase release luminescence, 4 h; normalised: neutral wells 0, clomiphene wells 100. lysis activity, % at 15 µM. 0.2% of 360,000 active. AID 651654;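 active means mean lysis activity across replicates of at least 80%, whatever share of replicates individually reach that level; inactive means mean lysis activity below 80%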
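Material – log-phase Cryptococcus neoformans yeast cells · Input – 5 × 10^6 yeast cells/mL · Medium – fresh YPD growth medium · Doses – single compound concentration per well · Timing – static 4 h at 37 °C with compound, 1 h detection · Detection – adenylate kinase release luminescence · Read-out – signal increase indicating cell lysis · Control set – Clomiphene as positive lysis control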
Ecoli rRNA inh – inhibitors of bacterial rRNA selective over humanized ribosomes | E. coli WT GFP vs humanized-ribosome RFP mutants, fluorescence, 24 h; hits give low values; DMSO median 0, no signal -100 | GFP signal change (wild-type ribosome), % (concentration not given with the values) | 1.6% of 350,000 active | AID 720706;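 active means significant combined selectivity score with lowered wild-type GFP, culture density cut under 30%, mutant RFP and density less affected; inactive means any of these conditions unmet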
S100A4 MyoIIA – S100A4-myosin IIA interaction inhibition; S100A4/TAMRA-MyoIIA peptide fluorescence polarization; inhibition, % at 10.7 µM; 0.14% of 360,000 active; AID 652163;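 active means mean inhibition of at least 70% across replicates, with every replicate also reaching that level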
Target sequence (P26447 whole entry, looked up): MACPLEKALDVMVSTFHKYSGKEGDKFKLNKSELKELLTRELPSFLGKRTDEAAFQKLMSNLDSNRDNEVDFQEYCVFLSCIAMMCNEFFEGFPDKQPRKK
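Compound dosing: one dose per compound; test system: human S100A4 monomer with TAMRA-labelled myosin IIA peptide; probe or stimulus: TAMRA-labelled myosin IIA heavy-chain peptide probe, 5 nM; medium: HEPES buffer with Ca2+, pH 7.2; schedule: 5 min incubation before reading; benchmarks: neutral control DMSO, positive control TFP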
SIRT5 inh – sirtuin-5 (human) deacylase inhibition; Q9NXA8; Purified SirT5, succinyl-peptide AMC, trypsin-coupled fluorescence; inhibition, % at 15 µM; 1.1% of 330,000 active; AID 652115; in the data active means inhibition above about 15%
Target sequence (Q9NXA8 whole entry, looked up): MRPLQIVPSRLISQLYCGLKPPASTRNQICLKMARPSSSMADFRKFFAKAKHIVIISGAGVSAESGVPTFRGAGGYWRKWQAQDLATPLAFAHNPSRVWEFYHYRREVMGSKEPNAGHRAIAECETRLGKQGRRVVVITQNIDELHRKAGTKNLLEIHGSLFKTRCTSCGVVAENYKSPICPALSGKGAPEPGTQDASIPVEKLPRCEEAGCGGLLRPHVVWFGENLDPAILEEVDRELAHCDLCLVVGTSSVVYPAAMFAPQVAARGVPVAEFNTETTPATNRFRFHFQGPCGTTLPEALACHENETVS
Numbers stand for hits; 0 = inactive; ? = inconclusive; - = no result given; + = active, no number; ! = not confirmed by another sample. An excerpt weighted towards active compounds, which were near 3% of everything screened.

SMILES	PGC1a acetyl inh	Statin myotox sup	Cneo AK release	Ecoli rRNA inh	S100A4 MyoIIA	SIRT5 inh
CC(=O)O[C@H]1C[C@@H]2OC3C=C(C)CCC3(C)[C@@]1(C)[C@@]21CO1 (stereo partly drawn)	84	-	-	0	0	0
CC(=NCc1cccnc1)c1c(O)n(-c2ccccc2C)c(=O)[nH]c1=O	0	0	0	0	0	27
CN1CCN(c2ncnc(Cl)c2N)CC1	0	0	0	0	0	0
CC(C)C(=O)NC(Oc1ccccc1Cl)C(Cl)(Cl)Cl (stereo not drawn)	0	0	0	-14	0	0
O=C(Cc1ccccc1)N1CC2(C1)[C@@H](c1ccccc1)[C@H](CO)N2Cc1cccc(F)c1	-	-	-	0	-	-
O=C(O)C(Br)CBr (stereo not drawn)	0	0	0	0	100	-
CCOC(=O)c1ccc(N=Cc2c(O)n(-c3ccccc3F)c(=S)[nH]c2=O)cc1	0	0	0	0	122	0
CNc1cc(Cl)c2nonc2c1[N+](=O)[O-]	68	-	-	0	0	0
O=C1CC2OCC=C3CN4CCC56c7cc([N+](=O)[O-])ccc7N1C5C2C3CC46 (stereo not drawn)	0	0	0	0	0	0
COC(=O)[C@H]1[C@H](CO)[C@H]2Cn3c(ccc(C4=CCCC4)c3=O)[C@@H]1N2CC1CCCC1	-	-	-	0	0	0
CN1CCN(c2ccc([N+](=O)[O-])c3no[n+]([O-])c23)CC1	?	0	0	0	112	0
COc1ccc(NP(=O)(Oc2cccc(C)c2)Oc2cccc(C)c2)cc1OC	0	0	-	-18	0	0
CN(C)c1cccc(CN2CCN(c3ccccc3)CC2)c1	0	0	0	0	0	15
C[C@H]1CN([C@@H](C)CO)C(=O)c2c(c3ccccc3n2C)-c2ccccc2CO[C@H]1CN(C)C(=O)Oc1ccccc1	-	-	-	0	0	0
CC12CCC(O)CC1CCC1C2CCC2(C)C(C3=CC(=O)OC3)CCC12O (stereo not drawn)	80	-	-	0	0	0
CN(C)C1C(=O)C(C(N)=O)=C(O)C2(O)C(=O)C3=C(O)c4c(O)cccc4C(C)(O)C3C(O)C12 (stereo not drawn)	0	0	0	0	0	40
O=C1CNC[C@@H]2[C@@H](c3ccc(Br)cc3)[C@@H](CO)N12	0	-	-	0	0	0
C#CCNc1ccncc1S(=O)(=O)NC(=O)NC(C)C	0	128	0	-	-	-
COc1ccc(NC(=O)c2cn(CCC#N)nc2-c2cccc([N+](=O)[O-])c2)cc1	-	-	-	0	0	0
O=C(Cc1ccncc1)N1CCCCN2[C@H](C1)[C@H](c1ccc(C#CC3(O)CCCC3)cc1)[C@@H]2CO	0	-	0	0	0	0
CC(=O)N1C[C@@H]2N[C@H](C1)C2c1ccccc1 (stereo partly drawn)	-	-	-	0	-	-
CC(O)C1C=CC=CC(=O)OC2CC3OC4C5OC5(C)C(O)CC4(COC(=O)C(O)C(C)CCO1)C2(C)C31CO1 (stereo not drawn)	87	-	-	0	0	0
CN1C(=O)C(C2c3ccccc3C(=O)N2Cc2ccccc2)C(=O)N(C)C1=O (stereo not drawn)	0	108	0	-	-	-
N#Cc1cccc(-c2ccc([C@@H]3[C@@H](CO)N4CCCCN(C(=O)Cc5ccccc5)C[C@H]34)cc2)c1	0	-	0	0	0	0
COc1cc(/C=C/c2nc3ccccc3c(=O)n2-c2ccc(O)cc2)ccc1O	0	117	0	0	0	0
SMILES	PGC1a acetyl inh	Statin myotox sup	Cneo AK release	Ecoli rRNA inh	S100A4 MyoIIA	SIRT5 inh
O=C(Cc1ccccn1)N1CCCCN2[C@H](CO)[C@@H](c3ccc(C#Cc4ccccc4)cc3)[C@@H]2C1	0	-	0	0	0	0
O=C(O)[C@H]1[C@H](CO)[C@H]2Cn3c(ccc(-c4ccc(F)cc4)c3=O)[C@@H]1N2CC1CCCC1	0	-	-	0	0	0
NC(=O)c1cn(C2OC(CO)C(O)C2O)c2ncnc(N)c12 (stereo not drawn)	93!	0	0	0	0	0
CC1=CC2OC3CC4OC(=O)C=CC=CC(=O)OCCC(C)C(O)C(=O)OCC2(CC1)C4(C)C31CO1 (stereo not drawn)	77	-	-	-	0	0
CN1C2CN(CC(F)(F)F)CC1C2c1ccc(Br)cc1 (stereo not drawn)	-	-	-	0	-	-
CC1=CC2OC3CC4OC(=O)C=CC=CC(C(C)O)OCC(O)C5(C)OC5C(=O)OCC2(CC1O)C4(C)C31CO1 (stereo not drawn)	87	-	-	0	0	-
COc1ccc(-n2c(/C=C/c3ccc(O)c(O)c3)nc3ccccc3c2=O)cc1	-	0	0	-21	0	0
CCOC(=O)[C@]12Cc3cc(N(C)C)ccc3[C@H]1N(Cc1ccccc1)C(=O)c1ccccc12	0	95	0	0	0	-
O=C(Cc1cccnc1)N1CCCCN2[C@@H](CO)[C@@H](c3ccc(C#CC4CC4)cc3)[C@@H]2C1	0	-	0	-	0	0
CCC(=NCCO)c1c(O)n(-c2ccc(Cl)cc2)c(=O)[nH]c1=O	0	114	0	0	0	0
CCCN1[C@@H]2c3cccc(=O)n3C[C@H]1[C@H](CO)[C@H]2C(=O)N(C)C	-	0	0	0	0	0
CC(=O)N1C2CN(C)CC1C2c1ccc(Br)cc1 (stereo not drawn)	-	-	-	0	-	-
CC(=O)OC1CC2OC3C=C(C)CCC3(C)C1(C)C21CO1 (stereo not drawn)	87	210	0	-	0	-
O=c1[nH]c2ccccc2n1C1CCN(C(CCc2ccccc2)c2nnnn2Cc2ccccc2)CC1 (stereo not drawn)	103	0	0	0	0	0
COC(=O)[C@@H]1[C@@H](CO)[C@@H]2Cn3c(ccc(-c4cccnc4)c3=O)[C@H]1N2S(=O)(=O)c1ccccc1F	-	0	0	0	0	0
Cc1c(N=Nc2c(O)[nH]c(=O)[nH]c2=O)c(=O)n(-c2ccccc2)n1C	0	-	-	0	0	0
O=P(Nc1ccccc1)(Nc1ccccc1)Oc1ccccc1	-	-	-	-	0	0
Cc1c(N=Nc2c(O)n(-c3ccc(Br)cc3)c(=O)[nH]c2=O)c(=O)n(-c2ccccc2)n1C	0	-	0	-35	0	0
